Results taken from ChEMBL document CHEMBL2169854, “New insight into the central benzodiazepine receptor-ligand interactions: design, synthesis, biological evaluation, and molecular modeling of 3-substituted 6-phenyl-4H-imidazo[1,5-a][1,4]benzodiazepines and related compounds” (J Med Chem, 2011).
pKi: −log10 of the molar value. Calls of active or inactive are those of the source. No cut-off for these calls is given here.

What was measured:
[1] = Displacement of [3H]flumazenil from central benzodiazepine receptor in bovine cortical membrane after 90 mins by beta liquid scintillation counting; format: cell membranes, Bos taurus
Method in brief: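 At least six concentrations spanning 3 log units were tested in 2% DMSO. Ki was obtained by Cheng–Prusoff (Kd 0.85 nM bovine, 0.91 nM human), mean of three determinations.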

[2] = Displacement of [3H]flumazenil from central benzodiazepine receptor in human cortical membrane after 90 mins by beta liquid scintillation counting; format: cell membranes
Bos taurus = organism: Bos taurus; test: Ratio of Ki for central benzodiazepine receptor in bovine cortical membrane to Ki for central benzodiazepine receptor in bovine cortical membrane in presence of 50 uM GABA; format: cell membranes
Mus musculus [3] = test: Anxiolytic effect in mouse assessed as increase in time spent in light compartment at 1 mg/kg, ip by light/dark box test; format: functional, organism-based; design: dose 1 mg/kg
Method in brief: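 Male mice were used. Compound was given orally as a suspension in 1% CMC; diazepam was given ip in saline; volume 10 mL/kg. Each mouse was placed in the lit side of a two-compartment light/dark box and observed for 5 min, scoring time in the light and transfers. Groups were compared by ANOVA with Fisher PLSD.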

Mus musculus [4] = test: Myorelaxant activity in mouse assessed as motor coordination measuring number of falls at 1 mg/kg, ip measured for 30 seconds after 45 mins of compound administration by rotarod test; format: functional, organism-based; design: dose 1 mg/kg
Homo sapiens = organism: Homo sapiens; test: Ratio of Ki for central benzodiazepine receptor in human cortical membrane to Ki for central benzodiazepine receptor in human cortical membrane in presence of 50 uM GABA; format: cell membranes
Rattus norvegicus [5] = organism: Rattus norvegicus; test: Agonist activity at central benzodiazepine receptor in Sprague-Dawley rat cerebrocortical synaptoneurosomes assessed as increase in GABA-induced [36]chloride ion flow after 10 seconds by beta liquid scintillation counting; format: functional
Method in brief: (§1)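 Cerebral cortex from male Sprague-Dawley rats was homogenised and filtered, and synaptoneurosomes were washed in HEPES pH 7 buffer (145 mM NaCl, 5 mM KCl, 5 mM MgCl2, 1 mM CaCl2, 10 mM glucose). Aliquots of 1.5–2 mg protein were preincubated 10 min at 30 C. Drug was added with 0.2 μCi 36Cl−, uptake was stopped at 10 s, and filter-bound radioactivity was counted by scintillation.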

Rattus norvegicus [6] = organism: Rattus norvegicus; test: Antagonist activity at central benzodiazepine receptor in Sprague-Dawley rat cerebrocortical synaptoneurosomes assessed as effect on GABA-induced [36]chloride ion flow after 10 seconds by beta liquid scintillation counting; format: functional; method in brief: as §1
[7] = biological target: T1, GABA-A receptor; alpha-1/beta-2/gamma-2 (Homo sapiens) (UniProt P14867+P47870+P18507); test: (§2) Modulation of human recombinant GABA-A alpha1beta2gamma2L receptor expressed in Xenopus laevis oocytes assessed as effect on GABA-induced chloride current at 1 uM incubated 60 seconds before addition of GABA measured after 30 seconds at holding potential -70 mV by two-microelectrode voltage clamp technique relative to control; format: cell-based; conditions: Oocyte
[8] = biological target: T1, GABA-A receptor; alpha-1/beta-2/gamma-2 (Homo sapiens); test: as §2, with “at 10” for “at 1”; format: cell-based; conditions: Oocyte
[9] = biological target: T2, GABA A receptor alpha-1/beta-1/gamma-2 (Homo sapiens) (UniProt P14867+P18507+P18505); test: as §2, with “alpha1beta1gamma2L” for “alpha1beta2gamma2L”; format: cell-based; conditions: Oocyte
[10] = biological target: T2, GABA A receptor alpha-1/beta-1/gamma-2 (Homo sapiens); test: as §2, with “alpha1beta1gamma2L” for “alpha1beta2gamma2L”, “10” for “1”; format: cell-based; conditions: Oocyte
Oocyte [11] = test: as §2, with “alpha5beta2gamma2L” for “alpha1beta2gamma2L”; format: cell-based
Oocyte [12] = test: as §2, with “alpha5beta2gamma2L” for “alpha1beta2gamma2L”, “10” for “1”; format: cell-based
[13] = biological target: T1, GABA-A receptor; alpha-1/beta-2/gamma-2 (Homo sapiens); test: (§3) Antagonist at human recombinant GABA-A alpha1beta2gamma2L receptor expressed in Xenopus laevis oocytes assessed as blockade of diazepam-induced potentiation of GABA-induced chloride current at 10 uM incubated 60 seconds before addition of GABA measured after 30 seconds at holding potential -70 mV by two-microelectrode voltage clamp technique; format: functional, cell-based; conditions: Oocyte
Method in brief: (§4)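 Oocytes expressing human α1β2γ2L, α2β1γ2L or α5β2γ2L receptors were clamped at −70 mV. Compound at 10 μM was tested against the enhancement of the GABA EC10 response by 1.0 μM diazepam, with 60 s preapplication and 30 s coapplication. The response was expressed as percent potentiation, from 2–3 oocytes.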

[14] = biological target: T2, GABA A receptor alpha-1/beta-1/gamma-2 (Homo sapiens); test: as §3, with “alpha1beta1gamma2L” for “alpha1beta2gamma2L”; format: functional, cell-based; conditions: Oocyte
Oocyte [15] = test: as §3, with “alpha5beta2gamma2L” for “alpha1beta2gamma2L”; format: functional, cell-based; method in brief: as §4
[16] = biological target: T1, GABA-A receptor; alpha-1/beta-2/gamma-2 (Homo sapiens); test: as §2, with “at 0.01” for “at 1”; format: cell-based; conditions: Oocyte
[17] = biological target: T1, GABA-A receptor; alpha-1/beta-2/gamma-2 (Homo sapiens); test: as §2, with “at 0.1” for “at 1”; format: cell-based; conditions: Oocyte

Structure (SMILES)	pKi [1]	pKi [2]	Ratio Ki (Bos taurus)	other results
CCOC(=O)c1ncn2c1CN=C(c1ccc(OC)cc1)c1ccccc1-2	6.96	6.92	0.78	
CNC(=O)c1ncn2c1CN=C(c1ccc(Cl)cc1)c1cc(Cl)ccc1-2	< 5.00			
CCOC(=O)c1ncn2c1CN=C(c1ccc(Cl)cc1)c1cc(Cl)ccc1-2	6.63	6.68	1.3	
Clc1ccc(C2=NCc3c(-c4nnn[nH]4)ncn3-c3ccc(Cl)cc32)cc1	< 5.00			
N#Cc1ncn2c1CN=C(c1ccc(Cl)cc1)c1cc(Cl)ccc1-2	5.78			
O=C1OCCC2N=C(c3ccccc3)c3ccccc3-n3cnc1c32 (stereo unspecified)	6.55		0.95	
CN1C(=O)CN=C(c2ccccc2)c2cc(Cl)ccc21				Activity (Mus musculus [3]): Active; Activity (Mus musculus [4]): Active
CN1C(=O)CN=C(c2ccccc2F)c2cc([N+](=O)[O-])ccc21 [FLUNITRAZEPAM]	8.29	8.19	1.68	Ratio Ki (Homo sapiens): 1.6; Activity (Rattus norvegicus [5]): Active
CCOC(=O)c1ncn2c1CN=C(c1ccc(Cl)cc1)c1ccc3ccccc3c1-2	< 5.00			
CCOC(=O)c1ncn2c1C(C)N=C(c1ccc(F)cc1)c1cc(F)ccc1-2 (stereo unspecified)	6.29	6.26	1.19	
CCOC(=O)c1ncn2c1CN=C(c1cccc3ccccc13)c1cc(Cl)ccc1-2	6.73	6.67	1.3	
CCOC(=O)c1ncn2c1CN=C(c1ccc(F)cc1)c1ccccc1-2	7.94	7.68	0.77	Ratio Ki (Homo sapiens): 0.96; Activity (Rattus norvegicus [6]): Active
CN(C)C(=O)c1ncn2c1CN=C(c1ccc(Cl)cc1)c1cc(Cl)ccc1-2	< 5.00			
NC(=O)c1ncn2c1CN=C(c1ccc(Cl)cc1)c1cc(Cl)ccc1-2	< 5.00			
CCOC(=O)c1ncn2c1CN=C(c1cccc([N+](=O)[O-])c1)c1cc(Cl)ccc1-2	8.77	8.64	0.99	Ratio Ki (Homo sapiens): 0.98; Activity (Rattus norvegicus [6]): Active
CCOC(=O)c1ncn2c1CN(C)C(=O)c1cc(F)ccc1-2 [FLUMAZENIL]	8.72			Activity (Rattus norvegicus [6]): Active
CCOC(=O)c1ncn2c1CN=C(c1ccc(C)cc1)c1cc(Cl)ccc1-2	6.70	6.75	1.05	
CCOC(=O)c1ncn2c1C(C)N=C(c1ccccc1)c1ccccc1-2 (stereo unspecified)	6.34	6.12	1.3	
CCOC(=O)c1ncn2c1CN=C(c1ccc(OC)cc1)c1cc(Cl)ccc1-2	6.68	6.64		
CCOC(=O)c1ncn2c1CN=C(c1cccc([N+](=O)[O-])c1)c1cc(F)ccc1-2				Activity [7]: 14%; Activity [8]: -24%; Activity [9]: 10%; Activity [10]: -3.3%; Activity (Oocyte [11]): 27%; Activity (Oocyte [12]): -2.5%; Activity [13]: Active; Activity [14]: Active; Activity (Oocyte [15]): Active
CC(C)(C)OC(=O)c1ncn2c1CN=C(c1ccc(Cl)cc1)c1cc(Cl)ccc1-2	5.89			
CCOC(=O)c1ncn2c1CN=C(c1ccc(Cl)cc1)c1ccccc1-2	7.90	7.65	0.84	Ratio Ki (Homo sapiens): 0.87; Activity (Rattus norvegicus [6]): Active; Activity [16]: 13%; Activity [17]: 1%; Activity [7]: 3.6%; Activity [8]: 6.3%; Activity [9]: -7%; Activity [10]: -18%; Activity (Oocyte [11]): -0.5%; Activity (Oocyte [12]): 0%; Activity [13]: Active; Activity [14]: Active; Activity (Oocyte [15]): Active
CCOC(=O)c1ncn2c1CN=C(c1ccc(F)cc1)c1cc(Cl)ccc1-2	6.73	6.67	1.25	
